Results from ChEMBL document CHEMBL1275350, “First in class, potent, and orally bioavailable NADPH oxidase isoform 4 (Nox4) inhibitors for the treatment of idiopathic pulmonary fibrosis” (J Med Chem, 2010).
One block for each compound: values may come before it.

Columns and labels:
NADPH oxidase 4 = biological target: T1, NADPH oxidase 4 (Homo sapiens, UniProt Q9NPH5); assay: Inhibition of human NOX4 overexpressed in T-REx-293 cell membrane assessed as ROS production by cell free assay in presence of NADPH; conditions: in the assay text read “T-REx-293 cell membrane” for “human PMN cell membrane”
T1 sequence (Q9NPH5 whole entry): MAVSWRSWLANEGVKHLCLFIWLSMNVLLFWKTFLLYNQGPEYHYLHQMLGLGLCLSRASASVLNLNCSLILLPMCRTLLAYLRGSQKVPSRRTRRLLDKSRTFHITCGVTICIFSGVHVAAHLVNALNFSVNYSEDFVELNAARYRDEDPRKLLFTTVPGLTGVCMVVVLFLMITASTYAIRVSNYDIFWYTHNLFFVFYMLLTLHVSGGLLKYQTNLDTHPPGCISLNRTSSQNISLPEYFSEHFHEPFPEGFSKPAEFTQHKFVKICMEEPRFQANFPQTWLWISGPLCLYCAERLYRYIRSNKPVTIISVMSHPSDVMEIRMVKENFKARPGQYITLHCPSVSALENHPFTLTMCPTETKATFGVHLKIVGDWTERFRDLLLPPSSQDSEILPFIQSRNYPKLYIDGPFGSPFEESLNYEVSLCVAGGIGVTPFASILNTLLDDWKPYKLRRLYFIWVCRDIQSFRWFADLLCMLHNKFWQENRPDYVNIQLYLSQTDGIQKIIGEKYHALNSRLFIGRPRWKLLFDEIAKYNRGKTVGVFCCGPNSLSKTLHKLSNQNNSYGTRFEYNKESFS
Outline: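 hNOX4 T-REx-293 cells induced with tetracycline (1 μg/mL, 24 h), sonicated in sucrose/NaCl/EGTA PBS buffer pH 7.4, membranes taken from a sucrose gradient. NADPH-triggered ROS measured by Amplex Red/HRP in PBS, with compound at 1 nM–100 μM, 20 min at 37 °C. Ki by Cheng-Prusoff from ≥3 triplicate experiments.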

[1] = Intrinsic clearance in Sprague-Dawley rat liver microsomes assessed per mg of protein at 0.5 uM; assay type: ADME, Microsome
Outline: (§1)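 Phase I stability assay in pooled liver microsomes (human: male and female; rat: male Sprague-Dawley). Microsomes at 0.5 mg/mL final in 0.1 M phosphate pH 7.4. Compound 0.5 μM final, 0.25% DMSO. Preincubated at 37 °C, reaction started with 1 mM NADPH. Sampled at 0, 5, 15, 30 and 45 min, with a 45 min minus-NADPH control. Methanol quench with internal standard, LC/MS-MS, intrinsic clearance calculated.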

[2] = Permeability across human Caco-2 cell membrane at 10 uM after 2 hrs; assay type: ADME, cell-based
Outline: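 Caco-2 monolayers grown 20 days in DMEM, used when TEER >800 Ω·cm2. Dosed at 10 μM final in HBSS pH 6.5 with 1% DMSO, apical-to-basolateral and basolateral-to-apical. Incubated 2 h at 37 °C, both compartments sampled, LC-MS/MS with five-point calibration. Papp = (dQ/dt)/(C0A).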

[3] = Intrinsic clearance in human liver microsomes assessed as per mg of protein at 0.5 uM; assay type: ADME, Microsome; outline: as §1
[4] = AUC (infinity) in Sprague-Dawley rat at 10 mg/kg, po; assay type: ADME, organism-based; set-up: time infinity, dose 10 mg/kg, route oral; conditions: plasma
Outline: (§2)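 Parallel design with six male rats: three given 5 mg/kg iv in EDPW (10% EtOH, 10% DMA, 30% PG, 50% water), three given 10 mg/kg orally in aqueous 0.5% CMC with 0.25% Tween 20. Carotid cannula blood sampled up to 24 h. Plasma levels by LC/MS/MS (LLOQ 1.00 ng/mL). Noncompartmental analysis.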

[5] = Oral bioavailability in Sprague-Dawley rat at 10 mg/kg; assay type: ADME, organism-based; conditions: in vivo
Outline: (§3)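 Parallel design in male rats, three per group. Group 1: 5 mg/kg iv in EDPW (10% EtOH, 10% DMA, 30% PG, 50% water). Group 2: 10 mg/kg oral in aqueous 0.5% CMC with 0.25% Tween 20. Carotid cannula blood drawn up to 24 h. Plasma measured by LC/MS/MS (LLOQ 1.00 ng/mL), noncompartmental analysis.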

[6] = Cmax in Sprague-Dawley rat at 10 mg/kg, po; assay type: ADME, organism-based; set-up: dose 10 mg/kg, route oral; conditions: in vivo; outline: as §2
[7] = Tmax in Sprague-Dawley rat at 10 mg/kg, po; assay type: ADME, organism-based; set-up: dose 10 mg/kg, route oral; conditions: in vivo; outline: as §3
[8] = Half life in Sprague-Dawley rat at 10 mg/kg, po; assay type: ADME, organism-based; set-up: dose 10 mg/kg, route oral; conditions: in vivo; outline: as §2
[9] = AUC (infinity) in Sprague-Dawley rat at 5 mg/kg, iv; assay type: ADME, organism-based; set-up: time infinity, dose 5 mg/kg, route intravenous; conditions: plasma; outline: as §2
[10] = Cmax in Sprague-Dawley rat at 5 mg/kg, iv; assay type: ADME, organism-based; set-up: dose 5 mg/kg, route intravenous; conditions: in vivo; outline: as §2
[11] = Clearance in Sprague-Dawley rat at 10 mg/kg, po; assay type: ADME, organism-based; set-up: dose 10 mg/kg, route oral; conditions: in vivo; outline: as §2
[12] = Half life in Sprague-Dawley rat at 5 mg/kg, iv; assay type: ADME, organism-based; set-up: dose 5 mg/kg, route intravenous; conditions: in vivo; outline: as §2
[13] = Clearance in Sprague-Dawley rat at 5 mg/kg, iv; assay type: ADME, organism-based; set-up: dose 5 mg/kg, route intravenous; conditions: in vivo; outline: as §2
[14] = Volume of distribution at steady state in Sprague-Dawley rat at 5 mg/kg, iv; assay type: ADME, organism-based; set-up: dose 5 mg/kg, route intravenous; conditions: in vivo, read-out: Vdss; outline: as §3

Structure (SMILES): CC(=O)n1c2cc(=O)n(Cc3cccnc3)c(C)c2c(=O)n1-c1ccccc1Cl
- Ki (NADPH oxidase 4): 240 nM

Structure (SMILES): Cc1c2c(=O)n(-c3ccc4nncn4n3)[nH]c2cc(=O)n1Cc1cccc(Oc2ccccc2)c1
- Ki (NADPH oxidase 4): > 30000 nM

Structure (SMILES): Cc1c2c(=O)n(-c3ccccc3Cl)[nH]c2cc(=O)n1Cc1cccc(N2CCOCC2)n1
- Ki (NADPH oxidase 4): 236 nM
- microsomal CLint at 0.5 µM [1]: 71.6 µL/min/mg

Structure (SMILES): Cc1c2c(=O)n(-c3nc4ccccc4s3)[nH]c2cc(=O)n1N1CCOCC1
- Ki (NADPH oxidase 4): 1210 nM

Structure (SMILES): COc1cccc(CC(=O)n2c3cc(=O)n(Cc4cccnc4)c(C)c3c(=O)n2-c2ccccc2)c1
- Ki (NADPH oxidase 4): 285 nM

Structure (SMILES): O=c1c2c(COCc3ccccc3)n(Cc3cnccn3)c(=O)cc2[nH]n1-c1ccccc1Cl
- Ki (NADPH oxidase 4): 95 nM
- microsomal CLint at 0.5 µM [1]: 49.5 µL/min/mg
- Papp at 2 h, 10 µM [2]: 78.6 ×10⁻⁶ cm/s
- microsomal CLint at 0.5 µM [3]: 32.4 µL/min/mg
- AUC(0-inf) [4]: 8930 ng·h/mL
- bioavailability [5]: 29%
- Cmax [6]: 6080 ng/mL
- Tmax [7]: 0.25 h
- half-life [8]: 2.38 h
- AUC(0-inf) [9]: 15400 ng·h/mL
- Cmax [10]: 36800 ng/mL
- CL/F [11]: 20 mL/min/kg
- half-life [12]: 3.14 h
- clearance [13]: 5.5 mL/min/kg
- Vd [14]: 0.35 L/kg

Structure (SMILES): Cc1c2c(=O)n(-c3nc4ccccc4s3)n(Cc3ccccc3)c2cc(=O)n1CC1CCCO1 (centres undefined)
- Ki (NADPH oxidase 4): > 30000 nM

Structure (SMILES): CCOCCCn1c(C)c2c(=O)n(-c3ccccc3Cl)n(Cc3ccccn3)c2cc1=O
- Ki (NADPH oxidase 4): > 30000 nM

Structure (SMILES): CN(Cc1c2c(=O)n(-c3ccccc3Cl)[nH]c2cc(=O)n1CCc1ccccn1)c1ccccc1
- Ki (NADPH oxidase 4): 172 nM

Structure (SMILES): Cc1c2c(=O)n(CCN3CCOCC3)[nH]c2cc(=O)n1Cc1ccccn1
- Ki (NADPH oxidase 4): 445 nM

Structure (SMILES): Cc1c2c(=O)n(-c3nc4ccccc4s3)n(Cc3ccccc3Cl)c2cc(=O)n1N1CCOCC1
- Ki (NADPH oxidase 4): > 30000 nM

Structure (SMILES): Cc1c2c(=O)n(Cc3ccccc3)[nH]c2cc(=O)n1Cc1ccccn1
- Ki (NADPH oxidase 4): 463 nM

Structure (SMILES): CC(=O)n1c2cc(=O)n(Cc3cccnc3)c(C)c2c(=O)n1-c1ccccc1C
- Ki (NADPH oxidase 4): 398 nM

Second part, the compound after the results:

- Ki (NADPH oxidase 4): 114 nM
- microsomal CLint at 0.5 µM [1]: 125 µL/min/mg
- Papp at 2 h, 10 µM [2]: 35.5 ×10⁻⁶ cm/s
- microsomal CLint at 0.5 µM [3]: 49.3 µL/min/mg
- AUC(0-inf) [4]: 3630 ng·h/mL
- bioavailability [5]: 28%
- Cmax [6]: 558 ng/mL
- Tmax [7]: 1.17 h
- half-life [8]: 3.03 h
- AUC(0-inf) [9]: 6530 ng·h/mL
- Cmax [10]: 30400 ng/mL
- CL/F [11]: 48.7 mL/min/kg
- half-life [12]: 3.47 h
- clearance [13]: 12.8 mL/min/kg
- Vd [14]: 0.8 L/kg
Structure (SMILES): Cn1c(COc2ccc(F)cc2)c2c(=O)n(-c3ccccc3Cl)[nH]c2cc1=O

- Ki (NADPH oxidase 4): 158 nM
- microsomal CLint at 0.5 µM [1]: 178 µL/min/mg
Structure (SMILES): Cc1c2c(=O)n(-c3ccccc3Cl)[nH]c2cc(=O)n1CC#Cc1ccccc1

- Ki (NADPH oxidase 4): 235 nM
Structure (SMILES): Cc1c2c(=O)n(-c3ccccc3Cl)[nH]c2cc(=O)n1CCN(C)C

- Ki (NADPH oxidase 4): 9490 nM
Structure (SMILES): Cc1c2c(=O)n(-c3ccccc3)[nH]c2cc(=O)n1Cc1ccco1

- Ki (NADPH oxidase 4): 4730 nM
Structure (SMILES): Cc1c2c(=O)n(-c3nc4ccccc4s3)[nH]c2cc(=O)n1CCc1c[nH]cn1

- Ki (NADPH oxidase 4): 565 nM
Structure (SMILES): Cc1c2c(=O)n(-c3ccccc3Cl)[nH]c2cc(=O)n1CCCO

- Ki (NADPH oxidase 4): 878 nM
Structure (SMILES): Cc1c2c(=O)n(-c3ccc(F)cc3)[nH]c2cc(=O)n1Cc1ccccc1

- Ki (NADPH oxidase 4): 259 nM
Structure (SMILES): Cc1c2c(=O)n(-c3ccccc3Cl)[nH]c2cc(=O)n1Cc1ccc(S(N)(=O)=O)cc1

- Ki (NADPH oxidase 4): 328 nM
Structure (SMILES): CC(=O)Nc1cccc(-n2[nH]c3cc(=O)n(C)c(C)c3c2=O)c1

- Ki (NADPH oxidase 4): 5230 nM
Structure (SMILES): Cc1c2c(=O)n(-c3ccccc3)[nH]c2cc(=O)n1CCc1ccccc1

- Ki (NADPH oxidase 4): 5440 nM
Structure (SMILES): Cc1c2c(=O)n(-c3ccccc3)[nH]c2cc(=O)n1Cc1ccc2c(c1)OCO2

- Ki (NADPH oxidase 4): 218 nM
Structure (SMILES): Cc1c2c(=O)n(-c3ccccc3Cl)[nH]c2cc(=O)n1NC(=O)COc1ccc(F)cc1

- Ki (NADPH oxidase 4): 340 nM
- microsomal CLint at 0.5 µM [1]: 163 µL/min/mg
Structure (SMILES): Cc1c2c(=O)n(-c3cccc(Cl)c3)[nH]c2cc(=O)n1C

- Ki (NADPH oxidase 4): 1950 nM
Structure (SMILES): Cc1c2c(=O)n(-c3nc(-c4ccccc4)cs3)[nH]c2cc(=O)n1C

- Ki (NADPH oxidase 4): 173 nM
Structure (SMILES): Cc1ccccc1-n1[nH]c2cc(=O)n(Cc3ccccn3)c(C)c2c1=O
